H69AR growth 86K: proliferation blockers of H69AR lung cancer cells, primary screen, cell-based, human, 86K library; viability, % at 10 µM; AID 598, 2007; hit rate 6% among 85,000; H69AR lung tumor viability, ATP luminescence, 72 h; active compounds read low;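 active = viability at or below 40%; inactive = viability above 40%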;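 also: multidrug resistant small cell line overexpressing MRP-1 efflux transporter; 100% = mean luminescence of untreated control wells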
Lung fibro prol: antiproliferative effect on LL 47 fibroblasts – human, LL 47 cells, CellTiter-Glo luminescence, primary screen; hit rate 1.1% among 85,000; LL 47 human lung fibroblast viability, ATP luminescence; active compounds read low; viability, % at 10 µM; AID 719, 2007;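 active = viability at or below 50% in the single dose screen; inactive = viability above 50%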;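 also: compound exposure lasted 72 h before the ATP readout; 100% = median luminescence of untreated cell-only wells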
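Test system: LL 47 human lung fibroblasts / Quantity: 1,150 cells in each well / Medium: IMEM growth medium with 15% fetal bovine serum / Incubation: 72 h compound exposure at 37 °C after overnight plating / Detection: CellTiter-Glo luminescence measuring cellular ATP / Read-out: % viability versus median cells-only luminescence / Benchmarks: cell-only wells, no compound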
HCT116 bCat-KO: primary screen for growth suppressors in beta-catenin knockout HCT116 cells (colon tumor, human); hit rate 1.5% among 140,000; viability, % at 10 µM; HCT116 beta-catenin knockout viability, CellTiter-Glo, 60 h; active compounds read low;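 active = viability at or under a set limit, the compound median less 4 SD, cut at about 6% in these data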;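 also: 0% = Hyamine 1622 control at 20 µM and 100% = untreated cell control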
HUVEC inhibit: inhibitors of HUVEC proliferation, primary screen, cell-based, 384-well; AID 648, 2007; viability, % at 10 µM (by protocol); CellTiter-Glo luminescence, 72 h; active compounds read low; hit rate 1.1% among 86,000;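 active = viability at or below 30%; inactive = viability above 30%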;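 also: 100% = median luminescence of DMSO-only cell control wells on each plate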
PTEN del growth: growth suppression of PTEN-null HCT116, primary screen, cell-based, CellTiter-Glo; HCT116 PTEN-null viability, 60 h; active compounds read low; viability, % at 10 µM; hit rate 1.2% among 140,000; AID 827, 2007;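 active = viability at or below a set limit, 4 SD under the median of all tested compounds, cut at about 3.7% in these data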;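 also: PTEN knockout HCT116 line with beta catenin targeted HCT116 as companion control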
* = called active by the depositor; x = no result shown. This is one part of a sample in which hits are shown more often than they occur.

SMILES	H69AR growth 86K	Lung fibro prol	HCT116 bCat-KO	HUVEC inhibit	PTEN del growth
Cc1ccc(NC2=C/C(=N/S(=O)(=O)c3cccs3)c3ccccc3C2=O)cc1	x	x	1.2*	x	0.5*
Cc1sc(NC(=O)c2cc(-c3ccc(Cl)cc3)nc3ccccc23)c(C(N)=O)c1C	x	x	3.9*	x	1.0*
CC1=CC(C)(C)N2C(=O)C3(C(C#N)=C(N)OC4=C3C(=O)CCC4)c3c(C)c(C)cc1c32 (centres undefined)	x	x	87	x	85
COc1ccccc1NC(=O)c1cc2ccc(O)cc2o/c1=N\O	36*	96	104	81	95
CCSCCc1nnc(NC(=O)Nc2cccc(C(F)(F)F)c2)s1	x	x	4.5*	x	3.7*
O=C(COC(=O)c1ccc2ccccc2c1)NCCCc1ccccc1	x	x	95	x	100
CC1(C(=O)NCc2ccccn2)C=CCN1C(=O)c1ccccc1 (centres undefined)	x	x	73	x	75
c1ccc(CN2CCN(c3ncnc4c3[nH]c3ccccc34)CC2)cc1	46	72	3.9*	44	8
CC1CCCN(S(=O)(=O)c2ccc(S(=O)(=O)NC(C)c3cccs3)cc2)C1 (centres undefined)	x	x	55	x	56
O=C(CCSc1nc2ccccc2s1)N/N=C/c1c(O)ccc2ccccc12	x	x	4.6*	x	3.2*
CCOc1ccc(C(=O)N(Cc2ccc(OC)cc2)Cc2cc3cc(OC)ccc3[nH]c2=O)cc1	19*	86	87	70	92
COc1ccc(/C=N/OCC(=O)NCc2cccs2)c(OC)c1	x	x	93	x	94
O=C(Nc1nc(COc2ccccc2)cs1)C12CC3CC(CC(C3)C1)C2	39*	87	39	56	30
COc1ccc(-c2c(C#N)c(SCC(=O)c3cc4ccccc4oc3=O)nc(C)c2C(=O)Nc2ccccc2)cc1	x	x	3.2*	x	4
Cc1cc(-c2nnc3n2N=C(c2ccc(-c4ccccc4)cc2)CS3)n[nH]1	3.9*	60	19	28*	3.1*
CCCC(=O)OCCNc1cc(Sc2nccn2C)c2nonc2c1[N+](=O)[O-]	x	x	1.9*	x	1.7*
CC(C)(C)c1ccc(OCC(=O)NNC(=S)NC(=O)c2ccccc2[N+](=O)[O-])c(Br)c1	x	x	56	x	66
COc1cccc(CN2CCC(N(CCc3ccccc3)Cc3ccccc3)CC2)c1OC	x	x	12	x	9
O=C1[C@@H]2Cc3c([nH]c4ccccc34)[C@@H](c3ccccc3)N2C(=O)[C@@H]2Cc3c([nH]c4ccccc34)[C@@H](c3ccccc3)N12	x	x	1.4*	x	1.5*
COc1ccc(-c2ccc(-c3nnn(CC(=O)N4CCOCC4)n3)cc2)cc1	24*	38*	36	85	59
O=C(Nc1ccccc1)OC1CCC2CC1CCC2OC(=O)Nc1ccccc1 (centres undefined)	x	x	36	x	38
CCNC(=S)N/N=C(\C)c1ccc(N2CCOCC2)cc1	x	x	102	x	95
O=C(O)CCS(=O)(=O)c1nc(-c2cccs2)cc(C(F)(F)F)n1	33*	92	94	93	103
CCOC(=O)CC(=O)CSc1nc2sc(C)cc2c(=O)n1Cc1ccco1	79	84	89	97	96
O=c1c(Cl)c(Cl)cnn1-c1ccccc1	x	x	0.9*	x	0.9*
SMILES	H69AR growth 86K	Lung fibro prol	HCT116 bCat-KO	HUVEC inhibit	PTEN del growth
Cc1nnc(NC(=O)c2ccc(S(=O)(=O)N(C)Cc3ccccc3)cc2)o1	24*	97	38	85	34
O=C1c2ccccc2NC(c2ccccc2Cl)N1N=C1CCCCCC1 (centres undefined)	x	x	87	x	76
COc1ccc(NC(=O)CSc2nc3ccccc3c(=O)n2-c2ccc3c(c2)OCO3)c(OC)c1	9.4*	120	62	76	76
Cc1nn2c(N3CCN(C4CCCC4)CC3)cc(C(C)(C)C)nc2c1-c1ccccc1	74	99	98	88	112
CN1CCN(c2ccc(NC(=O)Cc3ccccc3)cc2)CC1	95	103	103	91	113
Cc1[nH]n(-c2ccc([N+](=O)[O-])cc2)c(=O)c1C=NCCc1c[nH]c2ccccc12	x	x	16	x	10
O=S1(=O)N=C(Oc2cccc3ccccc23)c2ccccc21	25*	108	89	80	95
COc1ccc(S(=O)(=O)N(CCc2ccccc2)CC(=O)O)cc1C	87	92	110	90	91
CCOc1ccc(N(CC(=O)Nc2ccccc2C)S(=O)(=O)c2c(C)noc2C)cc1	19*	49*	10	50	12
O=C(CN(Cc1ccco1)C(=O)c1ccccc1)Nc1ccc(Cl)c(Cl)c1	x	x	85	x	67
COc1ccc(N2CCN(C(=O)Cn3nnc(-c4ccc(OC)c(OC)c4)n3)CC2)cc1	15*	100	78	101	59
O=C(COc1ccc(/C=N/NC(=O)c2cc3ccccc3o2)cc1Br)Nc1ccccc1	x	x	1.8*	x	3.5*
C=CCn1c(SCC(=O)Nc2cc(C)on2)nc2sc3c(c2c1=O)CCCC3	x	x	75	x	67
CC(C)C(=O)NC(c1ccc([N+](=O)[O-])cc1)c1c(O)ccc2ccccc12 (centres undefined)	x	x	2.0*	x	1.8*
CCCn1nnc(NC(=O)c2cccc(OCC(C)C)c2)n1	38*	104	98	81	103
CC1=CC(C)(C)N(S(=O)(=O)c2ccc(C)cc2)c2ccc(C)cc21	22*	53	15	66	17
O=C(c1ccccc1)c1nn(-c2ccccc2)c2nnc(Cc3ccccc3)c(=O)n12	32*	104	50	58	56
Cc1ccc(-n2c(SCC(=O)Nc3ccc4c(c3)OCO4)nnc2-c2cccs2)cc1	9.2*	33*	102	67	98
COc1cc2nc(NCCCN3CCN(C)CC3)n3nc(-c4ccccc4)nc3c2cc1OC	28*	87	2.2*	25*	1.9*
CCc1nc2ccc(C(=O)O)cc2nc1CC	x	x	96	x	89
O=C(NCCN1C(=O)S/C(=C\c2ccc(OC(F)F)cc2)C1=O)c1cnccn1	x	x	21	x	23
O=C(N/N=C\c1ccc(-c2ccc([N+](=O)[O-])cc2)o1)C1COc2ccccc2O1 (centres undefined)	x	x	95	x	97
CCOc1ccc(C2C(C(=O)c3cccs3)=C(O)C(=O)N2CCCn2ccnc2)cc1 (centres undefined)	108	104	x	98	x
CCCCOc1c(Br)cc(/C=N/O)cc1OCC	2.0*	89	94	21*	90
